ABHD4 inh: ABHD4 inhibitors, primary screen, biochemical, fluorescence polarization, mouse; (Lyso)-N-acylphosphatidylethanolamine lipase (Mus musculus), Q8VD66; purified mABHD4, FP-Rh probe fluorescence polarization; inhibition, % at 8.92 µM; actives 0.54% (n = 370,000); AID 720543, 2013;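 active = inhibition exceeding the mean over every tested compound plus 3 SD, cut at about 30% in these data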;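 also: 0% = plate median of compound wells and 100% = S159A mutant with DMSO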
Target sequence (Q8VD66 whole entry, looked up): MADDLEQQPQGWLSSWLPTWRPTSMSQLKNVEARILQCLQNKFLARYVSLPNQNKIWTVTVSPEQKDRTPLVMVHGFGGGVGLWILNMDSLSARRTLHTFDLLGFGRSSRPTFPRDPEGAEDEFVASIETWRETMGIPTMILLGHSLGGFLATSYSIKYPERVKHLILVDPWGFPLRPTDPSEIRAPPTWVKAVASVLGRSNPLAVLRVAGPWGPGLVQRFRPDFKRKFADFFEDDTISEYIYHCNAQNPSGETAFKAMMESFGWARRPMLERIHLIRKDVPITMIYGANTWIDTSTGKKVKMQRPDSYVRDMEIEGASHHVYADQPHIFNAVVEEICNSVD
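Test system: mouse ABHD4 enzyme, wild type. Reagent: FP-Rh fluorescent activity-based probe, added after compound pre-incubation. Timing: pre-incubation 45 min, probe exposure 60 min, at 25 °C. Technique: FP readout, ex 525 nm / em 598 nm. Benchmarks: high control S159A mutant with DMSO, low control median of compound wells.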
rCAG RNA binder: binders of r(CAG) RNA repeats, primary screen, biochemical, fluorescence; r(CAG) RNA repeat, TO-PRO-1 dye displacement fluorescence; inhibition, % at 3 µM; actives 1.3% (n = 370,000);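 active = inhibition above the plate cutoff, the mean of all test compounds on that plate plus 3 SD, cut at about 35% in these data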;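 also: 0% = DMSO alone and 100% = 100 µM mitoxantrone as full dye displacement; higher means more dye released from RNA so lower well fluorescence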
SIAE primary: human SIAE inhibitors, primary screen, biochemical, fluorescence polarization, FP-Rh probe, 1536-well HTS. SIAE FP-Rh probe binding. inhibition, % at 9.66 µM. actives 0.69% (n = 370,000);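 active = inhibition above a cutoff: mean of compounds within the control limits plus 3 SD of those, cut at about 17% in these data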;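 also: 0% = plate median of compound wells and 100% = probe without SIAE protein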
TCR CD3 inh: inhibitors of human TCR-CD3 interaction, primary screen, biochemical, fluorescence, TAMRA-labeled TCR probe | T-cell receptor (TCR) | inhibition, % at 9.4 µM | actives 0.37% (n = 360,000) | AID 651800, 2012; in the data active = inhibition above about 19%;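 also: recombinant mutant TCR 2C K166C tagged with TAMRA read by polarization; 0% = receptor in buffer alone and 100% = receptor with positive control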
PRMT1 inh: PRMT1 methyltransferase inhibitors, primary screen, biochemical, fluorescence polarization. Protein arginine N-methyltransferase 1 (Homo sapiens), Q99873. recombinant PRMT1, activity-based probe fluorescence polarization. inhibition, % at 2.79 µM. actives 1.3% (n = 370,000);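 active = inhibition above about 21% made by adding two undisclosed values, limit read from the data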
rCAG binder conf: small molecules binding CAG repeat RNA – biochemical, fluorescence, confirmation. shares compounds with rCAG RNA binder. actives 70% (n = 4,300). r(CAG) RNA repeat, TO-PRO-1 dye displacement fluorescence. inhibition, % at 3 µM;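 active = inhibition above a per-plate cutoff, the mean inhibition of sample wells plus 3 SD, cut at about 35% in these data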;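 also: loss of TO-PRO-1 fluorescence as compound displaces dye from 1x1 AA loop RNA; 0% = DMSO only wells and 100% = 100 µM mitoxantrone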
DNA CAG counter: displacement of TO-PRO-1 from CAG DNA duplex, counter-screen for rCAG RNA repeat binder project, biochemical, fluorescence, TO-PRO-1 dye, d(CAG) DNA oligo. shares compounds with rCAG RNA binder. d(CAG) DNA oligo TO-PRO-1 dye displacement. inhibition, % at 3 µM. actives 94% (n = 4,300). AID 652068, 2013;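 active = inhibition above its plate's cutoff, the mean test-well inhibition plus 3 SD, cut at about 4.8% in these data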;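 also: 0% = DNA dye mix with DMSO and 100% = 100 µM mitoxantrone; hits displace the dye from DNA and so lower well fluorescence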
The depositor's hits bear a star; / = no result given; ! = not active in a repeat. Only some compounds are listed: those with a hit (about 3.3% of all), similar ones and a draw of the others.

SMILES | ABHD4 inh | rCAG RNA binder | SIAE primary | TCR CD3 inh | PRMT1 inh | rCAG binder conf | DNA CAG counter
CCSc1ncc(Cl)c(C(=O)Nc2ccc(S(=O)(=O)Nc3onc(C)c3C)cc2)n1 | -1 | 54* | 0 | 8 | 3 | 29 | 6.9*
CCN(CC)N=Nc1ccc(S(=O)(=O)Nc2nc(C)cc(C)n2)cc1 | 0 | 43*! | -1 | 5 | 0 | 5 | -2
N#Cc1c(-c2ccccc2)cc(-c2cccs2)nc1SCC(=O)O | -5 | 50* | -6 | 3 | 4 | 41* | 17*
Cc1cccc(C2(c3cccc(C)c3)CC2C(=O)Nc2ccc([N+](=O)[O-])cc2O)c1 (stereo unspecified) | -20 | 49* | 9 | 1 | 3 | 52* | 22*
CCCCNS(=O)(=O)CC1NCc2cc(OC)ccc21 (stereo unspecified) | -2 | 6 | 7 | / | -5 | / | /
Cc1ccc(N2CC(C(=O)Nc3ccc(S(=O)(=O)Nc4nccs4)cc3)CC2=O)cc1 (stereo unspecified) | -3 | 36* | -5 | -3 | -2 | 27 | 6.7*
O=C(NCc1ccccc1)OCCCN1C(=O)CCC12CCCCC2 | 3 | 0 | 3 | / | 1 | / | /
Cc1cc(Br)ccc1NC(=O)CN(C)C(=O)c1cc(S(=O)(=O)N(C)C)ccc1N1CCCC1 | -4 | 0 | -1 | 0 | 0 | / | /
C/C(=N\N=C(/N)SC1CC(=O)N(c2ccc(Cl)cc2)C1=O)c1cccs1 (stereo unspecified) | -26 | 43* | -11 | -1 | 1 | 63* | 24*
COc1cccc(-c2nc(-c3ccccc3)c(-c3ccccc3)[nH]2)c1OCC(=O)O | 10 | 64* | 5 | 2 | 1 | 61* | 19*
CC(OC(=O)C1=Cc2ccccc2OC1)C(=O)NC1CCCC1 (stereo unspecified) | -4 | 2 | 6 | 4 | -1 | / | /
Cc1[nH]n(-c2ccccc2)c(=O)c1C(c1ccc(O)c([N+](=O)[O-])c1)c1c(C)[nH]n(-c2ccccc2)c1=O | 6 | 46* | -4 | -4 | 3 | 33 | 7.8*
CC(=O)Nc1sc2c(c1-c1nc3ccccc3s1)CCCN(C(C)C)C2 | -14 | / | -6 | / | 0 | / | /
O=C(O)c1ccccc1-c1ccccc1C(=O)Nc1ccc2c(c1)oc(=O)c1ccccc12 | -34 | 66* | -34 | 8 | 1 | 65* | 24*
O=S(=O)(Nc1nc2ccccc2nc1Cl)c1ccccc1C(F)(F)F | -3 | 9 | 3 | 8 | -2 | / | /
COc1ccc(CN2C[C@]3(C=C(C)Cn4c(=O)n(-c5ccccc5)c(=O)n43)N=C2NC(=O)c2ccccc2)c(OC)c1 | 0 | 42* | 2 | / | 1 | 43* | 18*
O=C(CSc1nnc(-c2cccnc2)n1Cc1ccco1)Nc1cc(Cl)ccc1F | 3 | 0 | 0 | / | -1 | / | /
CCN(CC)S(=O)(=O)c1ccc(N2CCOCC2)c(NS(=O)(=O)c2ccc(Cl)s2)c1 | 5 | 44* | 0 | -2 | 7 | 39* | 10*
O=C(O)CCCCCN1C(=O)/C(=C/c2cn(-c3ccccc3)nc2-c2cccs2)SC1=S | -2 | 57* | -11 | 8 | -1 | 69* | 39*
CC1(C)Cc2c(c(N3CCCC3)nc3sc(C(=O)Nc4ccccc4)c(N)c23)CO1 | 12 | 14 | 11 | 7 | 6 | / | /
C[C@@H]1CN([C@@H](C)CO)S(=O)(=O)c2ccc(Br)cc2O[C@H]1CN(C)C(=O)C1CCC1 | 6 | 1 | -4 | 4 | -6 | / | /
COC(=O)c1sc(-c2ccc(C(C)(C)C)cc2)cc1NC(=O)CCC(=O)O | -9 | 72* | -31 | 1 | 7 | 72* | 29*
Cc1cccc(NC(=S)N/N=C/c2ccc3c(c2)OCO3)c1 | 0 | 5 | 7 | -5 | 1 | / | /
Cc1c(NC(=O)C2CCCN(S(=O)(=O)c3c(C(C)C)cc(C(C)C)cc3C(C)C)C2)c(=O)n(-c2ccccc2)n1C (stereo unspecified) | -1 | 7 | 3 | / | -2 | / | /

From PubChem
